Measured values taken from ChEMBL document CHEMBL1124663, “Design, synthesis, antineoplastic activity, and chemical properties of bis(carbamate) derivatives of 4,5-bis(hydroxymethyl)imidazole” (J Med Chem, 1989).

How the values were obtained:
[1] = Retention time was determined; assay type: ADME
Mus musculus [2] = assay: Body weight difference (BWD) of test animals administered with 50 mg/kg compound is determined on day 5 for P388 tumor cells; assay type: functional
How it was run: (§1)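 P388 leukaemia: about 10^6 cells in ascitic fluid inoculated ip on day 0 (CD2F1 mice). Compound given ip in normal saline as a freshly prepared solution or suspension, once daily on days 1–5. Treated-minus-control body weight difference in g, taken as day 5 minus day 1 weight. Groups of six.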

Mus musculus [3] = assay: Body weight difference (BWD) of test animals administered with 25 mg/kg compound is determined on day 5 for L1210 tumor cells; assay type: functional
How it was run: (§2)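 L1210 leukaemia: 10^5 cells implanted ip on day 0 in mice. Freshly prepared saline suspension given ip once daily on days 1–5. Body weight difference in g (treated minus control) taken as day 5 minus day 1. Six animals per dose.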

Mus musculus [4] = assay: Body weight difference (BWD) of test animals administered with 50 mg/kg compound is determined on day 14 for M5076 minus 1 tumor cells; assay type: functional
How it was run: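 M5076 sarcoma: 10^6 cells inoculated ip on day 0 in B6C3F1 mice. Fresh saline suspension dosed ip every fourth day, on days 1, 5, 9 and 13. Body weight difference in g (treated minus control) taken as day 14 minus day 1. Ten mice per group.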

Mus musculus [5] = assay: Body weight difference (BWD) of test animals administered with 100 mg/kg compound is determined on day 5 for L1210 tumor cells; assay type: functional; how it was run: as §2
Mus musculus [6] = assay: Body Weight Difference (BWD) of test animals administered with 25 mg/kg compound is determined on day 5 for P388 tumor cells; assay type: functional; how it was run: as §1
Mus musculus [7] = assay: Ability of 12.5 mg/kg of compound to kill L1210 tumor cells in mice is expressed as the log of the tumor cell population at the onset of treatment minus the log of the tumor cell population at the end of treatment; assay type: functional
How it was run: (§3)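 L1210 leukemia, 10^5 cells implanted ip on day 0. Drug given ip daily on days 1-5 as a saline suspension freshly prepared before each injection. Read-out is median survival of treated versus control mice (% T/C), and log cell kill is derived from it.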

Mus musculus [8] = assay: Body Weight Difference (BWD) of test animals administered with 6.25 mg/kg compound is determined on day 5 for P388 tumor cells; assay type: functional; how it was run: as §1
Mus musculus [9] = assay: Ability of 100 mg/kg of compound to kill M5076 tumor cells in mice is expressed as the log of the tumor cell population at the onset of treatment minus the log of the tumor cell population at the end of treatment; assay type: functional
How it was run: (§4)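 M5076 sarcoma, 10^6 cells ip on day 0 in B6C3F1 mice. Drug given ip as a fresh saline suspension every fourth day (days 1, 5, 9, 13). % T/C is median survival of treated versus control mice, counting long-term survivors. Cures are 60-day survivors. Log cell kill is derived from this.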

Mus musculus [10] = assay: The toxicity day was evaluated on day 5 for L1210 tumor cells of test animals dosed with 25 mg/kg of compound; 6/6; assay type: functional
How it was run: (§5)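 L1210 leukaemia, 10^5 cells, implanted ip on day 0. Freshly prepared saline suspension dosed ip daily on days 1-5. Toxicity evaluated on day 5 as survivors over animals in the initial test group.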

Mus musculus [11] = assay: The toxicity day was evaluated on day 5 for L1210 tumor cells of test animals dosed with 50 mg/kg of compound; 6/6; assay type: functional; how it was run: as §5
Mus musculus [12] = assay: The […] for M5076 minus 1 tumor cells of test animals dosed with 50 mg/kg of compound; 10/10; assay type: functional
How it was run: (§6)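 M5076 sarcoma, 10^6 cells, inoculated ip into B6C3F1 mice on day 0. Fresh saline suspension given ip every fourth day (days 1, 5, 9, 13). Toxicity survivors were scored on day 5 as survivors over initial group. Body-weight difference was day 14 minus day 1.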

Mus musculus [13] = assay: The toxicity day was evaluated on day 5 for L1210 tumor cells of test animals dosed with 100 mg/kg of compound; 6/6; assay type: functional; how it was run: as §5
Mus musculus [14] = assay: The percent of the median survival time of test mice compared to control mice, administered with 100 mg/kg compound on day 5 for L1210 tumor cells; assay type: functional; how it was run: as §3
Mus musculus [15] = assay: The percent of the median survival time of test mice compared to control mice, administered with 100 mg/kg compound on day 14 for M5076 minus 1 tumor cells; assay type: functional; how it was run: as §4
Mus musculus [16] = assay: The percent of the median survival time of test mice compared to control mice, administered with 200 mg/kg compound on day 14 for M5076 minus 1 tumor cells; assay type: functional; how it was run: as §4
Mus musculus [17] = assay: The percent of the median survival time of test mice compared to control mice is % T/C which refers to tumor size in this case. It is determined for mice administered with 100 mg/kg compound on day 11 for MX-1 tumor cells; assay type: functional; conditions: route intraperitoneal
How it was run: (§7)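 Human MX-1 mammary xenograft, a 1 mm3 (0.5 mg) tumor fragment implanted under the renal capsule of NCR-nu mice on day 0. Drug given ip as a fresh saline suspension on days 1, 5 and 9. Tumor size is assessed on day 11. A negative % T/C is percent shrinkage relative to the initial implant. Survivors in the toxicity group are […].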

Mus musculus [18] = assay: The percent of the median survival time of test mice compared to control mice is % T/C which refers to tumor size in this case. It is determined for mice administered with 60 mg/kg compound on day 11 for MX-1 tumor cells; assay type: functional; conditions: route intraperitoneal; how it was run: as §7
Mus musculus [19] = assay: The percent of the median survival time of test mice compared to control mice is % T/C. It is determined for mice administered with 100 mg/kg compound on day 0 for LOX 1 tumor cells.; assay type: functional; conditions: route intraperitoneal
Mus musculus [20] = assay: The percent of the median survival time of test mice compared to control mice is % T/C. It is determined for mice administered with 50 mg/kg compound on day 0 for LOX 1 tumor cells.; assay type: functional; conditions: route intraperitoneal
Mus musculus [21] = assay: The percent of the median survival time of test mice compared to control mice is determined for mice administered with 50 mg/kg compound; assay type: functional
Mus musculus [22] = assay: The toxicity day was evaluated on day 0 for LOX tumor cells of test animals dosed with 50 mg/kg of compound; 6/6; assay type: functional
Mus musculus [23] = assay: The toxicity day was evaluated on day 11 for MX-1 tumor cells of test animals dosed with 60 mg/kg of compound; 6/6; assay type: functional
How it was run: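 Human MX-1 mammary tumour (1 mm3, 0.5 mg) implanted under the renal capsule of NCR-nu mice on day 0. Drug was given ip as a freshly made saline suspension on days 1, 5 and 9. Readout is survivors over initial group size.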

Mus musculus [24] = assay: The toxicity day was […] for M5076 minus 1 tumor cells of test animals dosed with 100 mg/kg of compound; 10/10; assay type: functional; how it was run: as §6
Mus musculus [25] = assay: The percent of the median survival time of test mice compared to control mice, administered with 25 mg/kg compound on day 5 for L1210 tumor cells; assay type: functional; how it was run: as §3
Mus musculus [26] = assay: The percent of the median survival time of test mice compared to control mice, administered with 50 mg/kg compound on day 14 for M5076 minus 1 tumor cells; assay type: functional; how it was run: as §4
Mus musculus [27] = assay: Body weight difference (BWD) of test animals administered with 25 mg/kg compound is determined on day 10 for LOX tumor cells.
Mus musculus [28] = assay: Body weight difference (BWD) of test animals administered with 100 mg/kg compound is determined on day 10 for LOX tumor cells.

SMILES: CNC(=O)OCc1nc(SC)n(C)c1COC(=O)NC
- TR [1]: 39 min
- BWD (Mus musculus [2]): -2.6 g
- BWD (Mus musculus [3]): 0 g
- BWD (Mus musculus [4]): -0.7 g
- BWD (Mus musculus [5]): -1.9 g
- BWD (Mus musculus [6]): -1.4 g
- KE (Mus musculus [7]): -2.35
- BWD (Mus musculus [8]): -0.7 g
- KE (Mus musculus [9]): -0.34
- Survivors / animals tested (Mus musculus [10]): 6
- Survivors / animals tested (Mus musculus [11]): 6
- Survivors / animals tested (Mus musculus [12]): 10
- Survivors / animals tested (Mus musculus [13]): 6
- T/C (Mus musculus [14]): 145%
- T/C (Mus musculus [15]): 151%
- T/C (Mus musculus [16]): 184%
- T/C (Mus musculus [17]): -73%
- T/C (Mus musculus [18]): -91%
- T/C (Mus musculus [19]): 365%
- T/C (Mus musculus [20]): 231%
- T/C (Mus musculus [21]): 184%
- Survivors / animals tested (Mus musculus [22]): 6
- Survivors / animals tested (Mus musculus [23]): 6
- Survivors / animals tested (Mus musculus [24]): 10
- T/C (Mus musculus [25]): 111%
- T/C (Mus musculus [26]): 119%
- BWD (Mus musculus [27]): -3 g
- BWD (Mus musculus [28]): -5.1 g
